In experiment [1] the test system is LNCaP. The experiment in a line: Inhibition of colony formation assays on LNCaP cells; (NR: not reached at <= 10e -6M). The format is functional, cell-based. Conditions: Homo sapiens. In a few lines:
(§1)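 Soft agar clonal assay in six-well dishes with two layers: compound mixed into the 0.5% agar under layer, cells (1 × 10³/plate) in the 0.3% agar upper layer. Incubated 12 days at 37 °C in humidified 5% CO2. Colonies expressed as percent of untreated control plates. Triplicate plates per point, each experiment done at least three times; ED50 taken from dose-response curves.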

In experiment [2] the target is T1, Vitamin D-binding protein (Homo sapiens) (UniProt P02774).
T1 sequence (whole entry): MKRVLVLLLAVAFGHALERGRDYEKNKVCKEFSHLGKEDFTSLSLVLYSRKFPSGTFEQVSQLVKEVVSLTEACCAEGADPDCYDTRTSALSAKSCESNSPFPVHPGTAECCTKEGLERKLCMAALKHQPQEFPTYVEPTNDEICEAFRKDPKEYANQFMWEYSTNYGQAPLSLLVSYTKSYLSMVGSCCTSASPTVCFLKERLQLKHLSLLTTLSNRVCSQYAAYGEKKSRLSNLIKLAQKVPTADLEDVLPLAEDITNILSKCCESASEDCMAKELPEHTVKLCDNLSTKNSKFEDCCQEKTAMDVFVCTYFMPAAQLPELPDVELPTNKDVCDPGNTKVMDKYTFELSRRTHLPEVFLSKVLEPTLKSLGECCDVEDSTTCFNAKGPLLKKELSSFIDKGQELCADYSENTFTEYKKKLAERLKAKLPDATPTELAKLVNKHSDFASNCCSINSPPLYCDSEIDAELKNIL
Nature of the experiment: Percentage binding to Human Vitamin D binding protein, relative competitive index (RCI). An outline of the steps: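 Steroid competition assay with human DBP: increasing unlabeled ligand or 125D standard incubated 4 h at 4 °C with a fixed concentration of [³H]125D. Bound and free ligand separated by charcoal-dextran. RCI calculated relative to 125D, which is set at 100%.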

A short description of experiment [3]: Effective dose for Protease sensitivity. It is filed as functional. An outline of the steps: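 In vitro translated VDR labeled with [³⁵S]methionine, incubated 20 min at room temperature with ligand (10^-7–10^-11 M), then trypsin digestion 20 min; products resolved on 14% SDS-PAGE and autoradiographed. ED50 is the ligand concentration giving 50% of the maximal level of the major trypsin-resistant fragment. Trypsin level is given as both 15 and 20 µg/mL in the text.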

Experiment [4] deals with T2, Vitamin D3 receptor (Gallus gallus) (UniProt O42392).
T2 sequence (whole entry): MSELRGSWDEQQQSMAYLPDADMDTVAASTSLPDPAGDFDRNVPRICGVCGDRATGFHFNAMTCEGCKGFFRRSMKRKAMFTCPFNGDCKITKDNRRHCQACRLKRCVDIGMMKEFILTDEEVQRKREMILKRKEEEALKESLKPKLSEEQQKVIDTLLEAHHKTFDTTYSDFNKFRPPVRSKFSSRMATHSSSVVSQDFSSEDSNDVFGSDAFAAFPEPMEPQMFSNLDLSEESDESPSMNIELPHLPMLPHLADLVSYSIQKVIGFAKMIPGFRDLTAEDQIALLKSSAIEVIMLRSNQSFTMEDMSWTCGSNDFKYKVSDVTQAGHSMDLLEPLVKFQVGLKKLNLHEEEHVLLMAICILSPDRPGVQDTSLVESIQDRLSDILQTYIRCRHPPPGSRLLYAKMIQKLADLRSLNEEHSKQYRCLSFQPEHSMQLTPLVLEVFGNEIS
Nature of the experiment: Percentage binding to chick intestinal vitamin D3 receptor, relative competitive index (RCI). An outline of the steps: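 Competition binding to chick intestinal VDR: rising concentrations of competitor or unlabeled 125D incubated 4 h at 4 °C with a defined amount of [³H]125D. Bound ligand separated from free by hydroxyapatite. RCI computed with 125D defined as 100%.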

The subject of experiment [5] is HL-60. The experiment in a line: Inhibition of colony formation assays on HL-60 cells. The format is functional. Conditions: Homo sapiens, read-out: ED50 (the source's name).
In experiment [6] the test system is MCF7. Nature of the experiment: Inhibition of colony formation assays on MCF-7 cells. The format is functional. As to conditions: Homo sapiens, read-out: ED50 (the source's name). An outline of the steps:
as §1

The subject of experiment [7] is LNCaP. The experiment in a line: Inhibition of colony formation assays on LNCaP cells. Conditions: Homo sapiens, read-out: ED50 (the source's name). The format is functional. An outline of the steps:
as §1

Experiment [8] in a line: Effective dose for transcriptional activation in ROS 17/2.8 osteosarcoma cells. It is filed as functional. As to conditions: Rattus norvegicus; read-out: ED50 (the source's name).

Calls of active or inactive are those of the source.

Consider `C=C1/C(=C\C=C2/CCC[C@]3(C)[C@@H]([C@H](C)CCCC(C)(C)O)CC[C@@H]23)C[C@@H](O)C[C@@H]1O`, for which the ED50 entry in experiment [1] was “inactive”. The same compound showed an RCI in experiment [2] of 100%. In experiment [3], the ED50 amounted to 5.9 nM.

`C=C1/C(=C\C=C2/CCC[C@]3(C)[C@@H]([C@@H](C)CCCC(C)(C)O)CC[C@@H]23)C[C@@H](O)C[C@@H]1O`: the RCI in experiment [2] amounted to 2.6%; in experiment [4], 147%. The ED50 in experiment [3] came to 0.13 nM.

On to `C=C1/C(=C\C=C2/CCC[C@]3(C)[C@@H](C(CCCC(C)(C)O)CCCC(C)(C)O)CC[C@@H]23)C[C@@H](O)C[C@@H]1O`, for which the EC50 is 0.34 nM in experiment [5], 1.2 nM in experiment [6], 82 nM in experiment [7] and 1 nM in experiment [8]. Besides, the RCI in experiment [2] was determined as 2.5%; in experiment [4], 38%. For the same compound, the ED50 in experiment [3] was 180 nM.

Values taken from ChEMBL document CHEMBL1133773, “Characterization of a novel analogue of 1alpha,25(OH)(2)-vitamin D(3) with two side chains: interaction with its nuclear receptor and cellular actions” (2000).
